14-3-3 Bad inh – inhibitors of 14-3-3 zeta/Bad binding, primary screen, biochemical, TR-FRET, bovine 14-3-3 zeta | inhibition, % at 21.7 µM | TR-FRET 14-3-3zeta/Dy647-pBad peptide displacement, 1 h | 14-3-3 protein zeta/delta (Bos taurus), P63103 | 220,000 tested, 0.71% active | AID 781, 2007;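 active = inhibition above about 70%, limit read from the data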;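 note: 0% = full 14-3-3 plus peptide FRET controls and 100% = background without 14-3-3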
Target sequence (P63103 whole entry, looked up): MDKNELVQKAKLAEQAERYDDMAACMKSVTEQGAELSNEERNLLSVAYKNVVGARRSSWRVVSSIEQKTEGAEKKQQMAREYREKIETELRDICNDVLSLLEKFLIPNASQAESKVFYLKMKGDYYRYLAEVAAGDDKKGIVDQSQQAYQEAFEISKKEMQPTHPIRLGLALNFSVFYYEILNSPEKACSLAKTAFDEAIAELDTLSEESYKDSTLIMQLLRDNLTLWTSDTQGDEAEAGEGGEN
Hck-Nef inh – inhibitors of Nef-activated human Hck kinase, primary screen, biochemical, Z-Lyte FRET, 384-well, Hck-YEEI; Tyrosine-protein kinase HCK (Homo sapiens), P08631; Recombinant Hck-YEEI plus Nef, Z-Lyte FRET kinase assay; inhibition, % at 20 µM; 220,000 tested, 0.68% active; AID 463187, 2010;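 active = Hck-Nef kinase inhibition above about 50%, limit read from the data; inactive = inhibition below that limit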;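 note: 0% = DMSO with Hck plus Nef and 100% = Hck alone without Nef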
Target sequence (P08631 whole entry, looked up): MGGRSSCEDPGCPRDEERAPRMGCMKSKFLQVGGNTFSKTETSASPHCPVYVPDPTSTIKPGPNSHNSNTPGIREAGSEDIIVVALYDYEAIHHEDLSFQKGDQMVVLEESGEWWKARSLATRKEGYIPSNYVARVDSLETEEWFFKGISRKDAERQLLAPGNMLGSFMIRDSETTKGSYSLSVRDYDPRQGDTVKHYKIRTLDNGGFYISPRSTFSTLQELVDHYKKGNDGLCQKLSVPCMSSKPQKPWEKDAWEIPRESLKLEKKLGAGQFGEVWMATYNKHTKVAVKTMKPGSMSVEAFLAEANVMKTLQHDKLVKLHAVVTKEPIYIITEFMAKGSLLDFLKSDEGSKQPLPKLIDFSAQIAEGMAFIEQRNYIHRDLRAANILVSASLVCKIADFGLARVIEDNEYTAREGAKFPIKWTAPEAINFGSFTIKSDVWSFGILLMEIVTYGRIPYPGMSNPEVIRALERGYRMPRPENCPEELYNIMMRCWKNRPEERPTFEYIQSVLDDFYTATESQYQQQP
Wee1 stabilizer – Wee1 degradation inhibitors, primary screen, cell-based, HeLa, Wee1K328M-luciferase, luminescence. Wee1-like protein kinase (Homo sapiens), P30291. HeLa Luc-Wee1K328M stability; 100% = proteasome inhibitor MG132 effect. reporter increase, % at 5 µM. 220,000 tested, 1.2% active;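 active = activation above the mean of all tested compounds plus 3 SD, set per screening run, cut at about 8.8% in these data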;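 note: cells exposed to compound for 20 h before luminescence read; 0% = DMSO alone and 100% = MG132 at 30 µM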
Mdm2 ligase inh – MDM2-luciferase reporter signal enhancers, primary screen, MDM2 E3 ligase inhibitor project, cell-based, luminescence, 1536-well; E3 ubiquitin-protein ligase Mdm2 (Homo sapiens), Q00987; cell-based MDM2 ubiquitination luciferase reporter, 2 h; 0 = plate control, 100 = twice control, blank-subtracted; signal enhancement, % at 5 µM; 210,000 tested, 0.11% active; AID 1230, 2008;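 active = signal enhancement of 30% or more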;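 note: luminescence tracks abundance of the self-degrading MDM2-luciferase fusion protein; higher signal means inhibition of MDM2 E3 ligase activity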
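System: stable MDM2–luciferase fusion reporter cells / Input: 2000 cells seeded into each well / Schedule: 4 h settle plus 2 h compound, 37 °C / Compound: single-point 5 µM / Buffer or medium: cells held in DMEM / Benchmarks: control and blank well means / Evaluation: percent signal gain over controls, blank-subtracted / Measured by: luciferase luminescence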
Tb hexokinase – Trypanosoma brucei hexokinase 1 inhibitors, primary screen, biochemical, G6PDH-coupled NADH absorbance, MLSCN library | AID 1430, 2008 | recombinant TbHK1, G6PDH-coupled NADH A340 | hexokinase 1 [Trypanosoma brucei] | 220,000 tested, 0.11% active | inhibition, % at 10 µM;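 active = inhibition of 50% or more in the single-dose primary screen; inactive = inhibition below 50%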
Wee1 degr conf – Wee1 degradation inhibitors, confirmation, cell-based, HeLa, Wee1K328M-luciferase, luminescence, triplicate; shares compounds with Wee1 stabilizer; AID 1410, 2008; HeLa Luc-Wee1K328M degradation; vehicle 0%, proteasome-blocked wells 100%; activation, % at 5 µM; 1,100 tested, 4% active; in the data active = activation above about 8.9%
The depositor's hits bear a star; nt = not tested or not shown. Shown are actives, neighbours in structure and some others; about 2.7% of the full set was active somewhere.

SMILES | 14-3-3 Bad inh | Hck-Nef inh | Wee1 stabilizer | Mdm2 ligase inh | Tb hexokinase | Wee1 degr conf
Cc1ccc(NC2=CC(=O)CC(c3ccc(Cl)cc3)C2)cc1 (stereo not given) | -3.5 | 1.2 | 14.8* | -14.2 | 1.4 | 1.2
Cc1ccc([N+](=O)[O-])cc1N(CC(=O)Nc1ccc(S(=O)(=O)Nc2cccc(C(F)(F)F)c2)cc1)S(C)(=O)=O | -0.8 | 1.8 | -1.1 | 1.4 | -5.4 | nt
CCCSc1nsc(NC(=O)CCC)n1 | 3.4 | 8.3 | 13.4* | -4.6 | 13.7 | 3.8
COc1cc(O)sc1C=Nc1ccc(Cl)cc1Cl | -5.5 | 14.6 | 3.8 | -8.1 | 3.9 | nt
COc1ccc(NC(=O)c2ccc(Cl)c(NC(=O)c3ccncc3)c2)cc1 | 0.0 | 10.0 | 12.4* | -0.9 | 4.4 | -3.2
CC1(C)CC(NC(=O)C23CCC(C)(C(=O)C2)C3(C)C)CC(C)(C)N1 (stereo not given) | -0.9 | 0.5 | -1.8 | -10.8 | 3.6 | nt
COc1ccccc1CC(NC(C)=O)C(=O)NC1CCN(C(=O)c2ccc([N+](=O)[O-])cc2)CC1 (stereo not given) | 2.5 | 3.3 | 2.5 | nt | -5.6 | nt
O=C(CN1CCOCC1)N/N=C/C=C/c1ccccc1 | 1.9 | 14.1 | 23.5* | -7.2 | -15.3 | -0.5
Oc1cccc(/C=N/NC(=S)Nc2cccnc2)c1O | -6.5 | 4.3 | -0.4 | -6.6 | 5.6 | nt
CCNS(=O)(=O)c1ccc(NS(=O)(=O)c2cc(C)ccc2C)cc1 | -1.0 | -22.8 | 13.1* | -14.9 | -1.0 | -0.1
COc1ccc(CCN2C(=O)NC(NS(=O)(=O)c3ccc(NC(C)=O)cc3)(C(F)(F)F)C2=O)cc1OC (stereo not given) | -1.5 | -24.7 | 0.1 | -7.7 | 1.2 | nt
CC(C)(C)NC(=O)NCCc1ccccc1 | 1.6 | 4.0 | 13.0* | -16.3 | -6.1 | -0.8
O=S(=O)(Nc1nc2ccccc2nc1Nc1ccc2c(c1)OCO2)c1ccccc1 | 27.4 | 2.0 | 14.2* | -24.1 | -5.8 | -0.5
Cc1cc(C)c(NC(=O)c2sc3nc(C)[nH]c(=O)c3c2C)c(C)c1 | -1.7 | 8.1 | 0.9 | 1.8 | -11.2 | nt
CCOc1ccc(N2C(=O)CC(Sc3nnnn3-c3ccccc3)C2=O)cc1 (stereo not given) | -11.5 | 16.8 | 13.5* | -5.1 | -1.7 | -0.9
O=C(O)Cn1c(CCS(=O)(=O)c2ccc(Br)cc2)nc2ccccc21 | 3.6 | 12.0 | 12.8* | -6.0 | 5.8 | -0.7
C=C(C)C(=O)Nc1ccc2c(c1)OCCOCCOCCO2 | 43.8 | 25.6 | -4.1 | -9.6 | 10.3 | nt
CC(=O)Nc1ccc(N2CCCCC2)cc1 | -6.3 | 1.4 | 11.9* | -7.9 | -5.6 | 2.0
O=C(Nc1cccc([N+](=O)[O-])c1)Nc1ccc2c(c1)OCCO2 | -8.7 | 20.0 | 16.7* | -8.3 | -7.8 | 3.5
O=C(c1coc(=O)c2ccccc12)N1CCN(Cc2ccccc2)CC1 | -13.5 | 3.3 | -0.9 | 0.2 | -3.6 | nt
O=C(O)COc1ccccc1/C=N/NC(=O)CN1CCN(Cc2ccc(Cl)cc2)CC1 | 7.2 | 16.2 | 24.6* | -72.5 | -20.7 | 2.0
CCCc1ccc(C(=O)Cn2nc(C(=O)O)c3ccccc3c2=O)cc1 | 2.3 | 45.7 | 11.4* | -12.0 | 4.4 | 2.5
C/C(CC(C)C)=N\Nc1ccc(S(N)(=O)=O)cc1[N+](=O)[O-] | 4.4 | 1.4 | -1.1 | -4.7 | 0.6 | nt
Cc1c(C(=O)NN2CCOCC2)oc2c1ccc1ccccc12 | -10.7 | 20.1 | 2.3 | -1.3 | -7.4 | nt
Cc1ccc(-c2nnn(CC(=O)N(CC3CCCO3)C(C(=O)NC3CCCC3)c3ccc(F)cc3)n2)o1 (stereo not given) | 5.5 | -25.0 | 2.5 | -13.0 | 28.1 | nt
SMILES | 14-3-3 Bad inh | Hck-Nef inh | Wee1 stabilizer | Mdm2 ligase inh | Tb hexokinase | Wee1 degr conf
COCCn1c(C)cc(C2=NNC(=NC3CC3)SC2)c1C | -9.3 | -0.3 | -6.6 | -94.5 | -13.5 | nt
Cc1nc2ccc(NC(=O)c3ccc4ccccc4n3)cc2s1 | 37.2 | 24.6 | -2.0 | -14.6 | -11.3 | nt
COc1ccc(NC(=O)CN2CCC(NC(=O)C3CCCCC3)CC2)cc1 | 3.6 | 6.3 | 14.8* | -15.7 | 7.8 | 0.6
OC(COCC(F)(F)C(F)(F)C(F)(F)C(F)F)Cn1c2ccccc2c2ccccc21 (stereo not given) | -11.1 | 2.8 | 10.9* | -5.8 | 12.2 | -0.1
Cc1nnc(NC(=O)c2ccc3ccccc3n2)s1 | -12.1 | 10.4 | 14.1* | -5.2 | -2.0 | 6.3
CC(C)CCNCC(=O)NC(c1ccccc1)c1ccccc1 | 18.1 | 18.1 | 0.0 | -13.9 | 4.1 | nt
CN(CCC#N)C(=S)Nc1ccc(Oc2ccccc2)cc1 | -11.3 | 2.3 | -2.9 | -1.2 | 27.5 | nt
CCCCN1CNC(=S)N(CCc2ccccc2)C1 | -7.6 | 5.8 | 11.9* | 1.8 | -4.1 | 2.8
O=C(Nc1ccc(CN2CCS(=O)(=O)CC2)cc1)c1ccc(Cl)cc1 | -2.7 | 16.1 | 10.9* | -4.7 | 19.8 | -0.3
CCc1ccc(C2NC(=S)NC3=C2C(=O)N(c2ccccc2OC)C(c2ccc(CC)cc2)N3)cc1 (stereo not given) | 61.1 | 3.3 | 0.2 | -6.8 | -11.6 | nt
O=C(c1ccc(Cl)cc1)C1C2C(=O)N(c3ccccc3)C(=O)C2C2CCCN21 (stereo not given) | 6.6 | 0.2 | -0.1 | -22.7 | -2.4 | nt
COc1cccc(C2=CC(c3cccc(OC)c3OC)n3nnnc3N2)c1 (stereo not given) | 1.6 | -0.7 | 11.4* | 6.8 | -4.5 | 11.8*
COc1ccc(NC(=O)/C(Cl)=C(/Cl)S(=O)Cc2ccccc2)cn1 (stereo not given) | 10.1 | 2.5 | 16.6* | -5.4 | -1.9 | 24.6*
COc1ccc(CCNC(=O)C2CCN(S(C)(=O)=O)CC2)cc1 | 6.3 | 5.2 | -0.1 | -11.1 | -1.8 | nt
CCN(C(=O)CSc1nnc(C)n1Cc1ccccc1)C1CCS(=O)(=O)C1 (stereo not given) | 1.1 | 14.5 | 13.0* | -19.2 | 5.1 | 0.4
O=C(Nc1ccccc1Cl)c1cc(S(=O)(=O)N2CCCCC2)ccc1N1CCOCC1 | nt | 1.6 | -2.9 | -10.9 | -2.9 | nt
CN(Cc1ccccc1)S(=O)(=O)c1ccc(N2CCOCC2)nc1 | 2.1 | 17.3 | -1.6 | 1.3 | -13.5 | nt
Cn1cc(CN2CCN(Cc3ccccc3)C(CCO)C2)c(-c2ccccc2)n1 (stereo not given) | -2.2 | 20.5 | -4.3 | 0.0 | 1.3 | nt
O=C(/C=C\c1ccc2c(c1)OCO2)Nc1nnc(SCC(=O)OCc2ccccc2)s1 | -15.9 | 7.4 | -1.3 | -3.5 | -10.2 | nt
COC(=O)c1c(NC(NC(C)=O)C(Cl)(Cl)Cl)sc2c1CCCC2 (stereo not given) | -8.8 | 3.2 | 13.9* | -14.6 | -3.6 | 3.8
CC1Cc2ccccc2N1C(=O)CO/N=C/c1ccccc1OC(F)F (stereo not given) | 1.4 | 4.1 | -2.7 | -4.7 | 4.4 | nt
Cc1ccc(C(=O)NC2c3ccccc3-c3ccccc32)cc1 | 5.0 | 1.0 | -2.2 | -9.1 | 10.2 | nt
COc1ccc(CCNC(=O)CSc2nc(C)nc3sccc23)cc1OC | 3.4 | 24.0 | 2.3 | nt | -8.8 | nt
Cc1ccc2nc(SCC(=O)NCC3CCCO3)c(C#N)cc2c1 (stereo not given) | -1.4 | 1.2 | 11.5* | -9.2 | 1.1 | 2.6

Bioassay records (PubChem BioAssay)
